Experimental data as given in ChEMBL document CHEMBL4842360, “Discovery of a Bicyclic Peptidyl Pan-Ras Inhibitor” (J Med Chem, 2021).
Active and inactive are the calls of the source. No cut-off for these calls is given here. Numbered stars: 1 amine (or outer) side, 2 acyl side, 3 side chain; on linkers, the order of the positions; unused ones are H or OH. Bridge positions count the residues as written; N and C are the ends. Square brackets hold non-standard residues; d marks the D form. Peptide text beside a SMILES is read from it. Trimesoyl = O=C(c1cc(C(=O)[*:2])cc(C(=O)[*:3])c1)[*:1]; d2Nal = N[C@H](Cc1ccc2ccccc2c1)C(=O)O; Phg = N[C@H](C(=O)O)c1ccccc1; Orn = NCCC[C@H](N)C(=O)O; Dap = NC[C@H](N)C(=O)O

Experiments:
[1] = test system: NCI-H358; assay: Antitumor activity against human NCI-H358 cells xenografted in mouse assessed as reduction in ERK phosphorylation at 1 to 5 mg/kg, iv administered for 9 days measured every other day by immunohistochemical staining method; assay type: functional, organism-based; details: dose 1-5 mg/kg, time 9.0 day
[2] = test system: NCI-H358; assay: Induction of apoptosis in human NCI-H358 cells assessed as early apoptotic cells at 1 uM incubated for 24 hrs by Alexa Fluor 488 annexin V/propidium iodide staining based assay (reference value: 3.05%); assay type: functional
[3] = Toxicity in mouse xenografted with human A549 cells assessed as effect on body weight at 1 to 5 mg/kg, iv administered for 9 days; assay type: organism-based; details: in vivo, 216 h, dose 1-5 mg/kg, time 9 day
In short: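 About 1.5 million A549 cells given subcutaneously to nude mice. Dosing began once tumors reached ~40 mm3, with n = 6 per group. Mice received 1 or 5 mg/kg per day or vehicle (PBS) by tail-vein injection for 9 days. Body weight was monitored alongside tumor volume and weight at harvest.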

[4] = Drug distribution in human A549 cells assessed as accumulation in plasma membrane at 5 uM incubated for 2 hrs by live-cell confocal microscopy; assay type: ADME, cell membranes; details: a549, 2 h
In short: (§1)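 HeLa, H358 or A549 cells treated with 5 μM fluorescein-labeled peptide for 2 h, then imaged by live-cell confocal microscopy for intracellular fluorescence pattern.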

[5] = Drug distribution in human NCI-H358 cells assessed as diffuse fluorescence throughout the entire cell volume at 5 uM incubated for 2 hrs by live-cell confocal microscopy; assay type: ADME, cell-based; details: nci-h358, 2 h; in short: as §1
[6] = Drug distribution in human A549 cells assessed as diffuse fluorescence throughout the entire cell volume at 5 uM incubated for 2 hrs by live-cell confocal microscopy; assay type: ADME, cell-based; details: a549, 2 h; in short: as §1
[7] = test system: NCI-H358; assay: Induction of apoptosis in human NCI-H358 cells assessed as live cells at 10 uM incubated for 24 hrs by Alexa Fluor 488 annexin V/propidium iodide staining based assay (reference value: 87%); assay type: functional
[8] = test system: NCI-H358; assay: Antitumor activity against human NCI-H358 cells xenografted in mouse assessed as suppression of tumor growth at 5 mg/kg, iv administered for 9 days measured every other day; assay type: functional, organism-based; details: time 9.0 day
In short: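 H358 xenograft in mice; peptide given daily at 5 mg/kg i.v. for 9 days, with tumor growth followed over that period.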

[9] = Drug distribution in human HeLa cells assessed as fluorescent puncta in cytoplasmic region at 5 uM incubated for 2 hrs by live-cell confocal microscopy; assay type: ADME, cell-based; in short: as §1
[10] = Drug localization in human HeLa cells assessed as mean fluorescence intensity at 5 uM incubated for 2 hrs in presence of 1% FBS by flow cytometry relative to CPP12; assay type: ADME, cell-based
In short: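 HeLa cells treated with 5 μM fluorescein-labeled peptide and analysed by flow cytometry. Mean fluorescence intensity expressed relative to FITC-labeled CPP12 (100%).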

[11] = Drug distribution in human A549 cells assessed as fluorescent puncta in cytoplasmic region at 5 uM incubated for 2 hrs by live-cell confocal microscopy; assay type: ADME, cell-based; details: a549, 2 h; in short: as §1
[12] = test system: NIH3T3; assay: Cytotoxicity against mouse NIH3T3 cells incubated for 96 hrs by CellTiter-Glo2 assay; assay type: cell-based; details: NIH3T3, 96 h
In short: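 Cells plated at 5,000/well, grown overnight, then exposed to serially diluted peptide (0–40 μM) in medium with 10% FBS for 96 h at 37 °C, 5% CO2. Viability read by CellTiter-Glo 2.0 luminescence after 15 min at RT.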

[13] = test system: NCI-H358; assay: Induction of apoptosis in human NCI-H358 cells assessed as live cells at 5 uM incubated for 24 hrs by Alexa Fluor 488 annexin V/propidium iodide staining based assay (reference value: 87%); assay type: functional
[14] = test system: NCI-H358; assay: Induction of apoptosis in human NCI-H358 cells assessed as live cells at 1 uM incubated for 24 hrs by Alexa Fluor 488 annexin V/propidium iodide staining based assay (reference value: 87%); assay type: functional

Drug uptake [4]: Active
Drug uptake [5]: Active
Drug uptake [6]: Active
Drug uptake [9]: Active
Drug uptake [10]: 226%
Drug uptake [11]: Active
SMILES: C[C@@H](NC(=O)[C@H](Cc1ccccc1)NC(=O)[C@@H](CCCNC(=N)N)NC(=O)[C@H](CCCN)NC(=O)[C@@H]1CNC(=O)c2cc3cc(c2)C(=O)N[C@H](Cc2ccc4ccccc4c2)C(=O)N[C@@H](CO)C(=O)N[C@@H](CC(N)=O)C(=O)N[C@H](Cc2ccc4ccccc4c2)C(=O)N[C@@H](c2ccccc2)C(=O)N[C@@H](CCCCNC3=O)C(=O)N[C@H](Cc2ccccc2)C(=O)N[C@@H](CCC(N)=O)C(=O)N[C@H](CCCNC(=N)N)C(=O)N[C@@H](CCCNC(=N)N)C(=O)N1)C(N)=O ([d2Nal]SN[d2Nal][Phg]K[dF]Q[dR]R[Dap][Orn][dR]F[dA]-NH2; linker N-6-11 via Trimesoyl)
Activity [1]: Active
Activity [2]: 3.13%
Activity [3]: Non-Toxic
Activity [7]: 15.4%
Activity [8]: Active
EC50 [12]: ≥ 20 µM
Activity [13]: 55.1%
Activity [14]: 87.7%
